Apaf1 activ: activators of human Apaf-1 apoptosome. O14727. Apaf-1 apoptosome caspase-3 activation, DEVD-Rh110 fluorescence; active compounds read low. activity change, negative = activation, % at 20 µM. 330,000 tested, 0.31% active;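 active = activity change at or below -40% at 20 µM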
Target sequence (O14727 whole entry, looked up): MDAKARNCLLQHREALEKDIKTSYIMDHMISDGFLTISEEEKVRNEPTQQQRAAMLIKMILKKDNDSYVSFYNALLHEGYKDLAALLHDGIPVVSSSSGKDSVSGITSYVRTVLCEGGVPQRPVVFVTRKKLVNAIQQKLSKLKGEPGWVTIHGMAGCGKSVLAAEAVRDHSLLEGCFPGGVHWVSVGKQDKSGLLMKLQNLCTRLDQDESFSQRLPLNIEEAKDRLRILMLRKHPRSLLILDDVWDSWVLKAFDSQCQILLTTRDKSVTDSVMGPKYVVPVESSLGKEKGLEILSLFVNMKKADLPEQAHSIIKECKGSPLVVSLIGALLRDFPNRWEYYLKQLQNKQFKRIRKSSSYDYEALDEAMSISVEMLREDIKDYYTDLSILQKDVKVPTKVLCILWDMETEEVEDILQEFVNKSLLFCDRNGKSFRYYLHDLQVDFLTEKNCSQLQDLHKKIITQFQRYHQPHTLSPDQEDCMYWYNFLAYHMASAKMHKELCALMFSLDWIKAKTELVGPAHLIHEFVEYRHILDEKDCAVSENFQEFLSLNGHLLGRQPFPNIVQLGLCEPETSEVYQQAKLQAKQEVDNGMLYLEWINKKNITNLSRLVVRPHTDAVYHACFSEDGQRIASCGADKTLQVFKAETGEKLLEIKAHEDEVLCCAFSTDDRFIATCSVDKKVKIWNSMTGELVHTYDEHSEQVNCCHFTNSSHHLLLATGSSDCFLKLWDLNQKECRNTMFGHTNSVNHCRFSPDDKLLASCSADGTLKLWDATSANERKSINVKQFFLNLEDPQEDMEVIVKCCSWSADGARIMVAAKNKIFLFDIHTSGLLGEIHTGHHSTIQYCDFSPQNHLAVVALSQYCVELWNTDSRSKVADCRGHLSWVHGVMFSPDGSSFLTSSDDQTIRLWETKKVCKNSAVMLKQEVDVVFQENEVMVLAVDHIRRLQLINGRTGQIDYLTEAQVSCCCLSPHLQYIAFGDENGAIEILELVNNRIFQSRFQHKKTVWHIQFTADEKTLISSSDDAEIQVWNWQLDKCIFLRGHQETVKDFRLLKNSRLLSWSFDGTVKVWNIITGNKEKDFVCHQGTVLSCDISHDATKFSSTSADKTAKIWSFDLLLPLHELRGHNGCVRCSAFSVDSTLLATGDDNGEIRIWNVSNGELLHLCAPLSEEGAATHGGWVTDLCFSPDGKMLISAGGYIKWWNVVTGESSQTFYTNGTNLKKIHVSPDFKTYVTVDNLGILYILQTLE
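Material: reconstituted apoptosome of Apaf-1, cytochrome c, caspase-9, procaspase-3; times: 30 min preincubation, 50 min reaction, room temperature; measured by: fluorescence, 540 nm emission, 480 nm excitation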
Rh110 act interf: Rh110 signal interference in Apaf-1 activator counter-screen | AID 504616 | fluorescence interference (activity change), % at 20 µM, hits read low | 980 tested, under 10 active | Rh110 fluorescence interference, quenched caspase reaction, Ex480/Em540 | shares compounds with Apaf1 activ;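 active = mean activity change at or below -40% when tested at 20 µM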
Apaf-1 act conf: confirmation of human Apaf-1 activators; shares compounds with Apaf1 activ; reconstituted apoptosome caspase-3 activity, DEVD-Rh110 fluorescence; active compounds read low; activity change, negative = activation, % at 20 µM; 980 tested, 5% active; AID 504617;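 active = mean activity change at or below -40%, meaning activation of 40% or more, at 20 µM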
Fluor interf act: counter-screen for Apaf-1 activators: fluorescence interference, dose response. fluorescence interference counterscreen, Apaf-1 activator assay. AID 588592. 55 tested, under 10 active. EC50, µM. shares compounds with Apaf1 activ; call rule not given here
A number is an active result; n = inactive; x = no result given. These entries were drawn from the full list.

SMILES | Apaf1 activ | Rh110 act interf | Apaf-1 act conf | others
COc1ccc(OC)c(Nc2cc3ccccc3c(=O)[nH]2)c1 | n | x | x
O=C(NC1=C(Nc2ccc(F)cc2)C(=O)c2ccccc2C1=O)c1ccc(Cl)cc1 | n | x | x
CCOC(CNc1ncnc2c1cnn2C)OCC | -142.7 | n | n
Cc1c(/C(O)=C2/C(=O)C(=O)N(CCN3CCOCC3)C2c2cccs2)cnn1-c1ccccc1 (configuration not stated) | -424.1 | n | n
c1nc(NCC2(N3CCOCC3)CCCCC2)c2ccsc2n1 | -313 | n | n
CCc1ccc(NC(=S)Nc2cccc3cnccc23)cc1 | n | x | x
COc1ccc(S(=O)(=O)N2CCCCCC2)cc1C(=O)N(C)Cc1c(F)cccc1Cl | n | x | x
CC(=O)Nc1ccc(NC(=O)C2CC(=O)Nc3nc4ccccc4n32)cc1 (configuration not stated) | -43.4 | n | n
CC(=O)N(C1=C(N2CCOCC2)C(=O)c2ccccc2C1=O)c1ccc(C(=O)O)cc1 | n | x | x
CCOc1ccccc1NC(=O)c1cc(-c2ccccn2)nc2ccccc12 | n | x | x
COc1ccccc1N1C(C)=CC(=C(C#N)c2nc3ccccc3s2)C=C1C | n | x | x
COC(=O)c1c(C(=O)OC)c2cccc3cc(-c4ccccc4)c4ccc1c4n32 | n | x | x
CCOC(=O)C1CCN(C(=O)c2c(C)oc3c2C(=O)c2ccccc2C3=O)CC1 | n | x | x
CCOC(=O)N1CCC(Nc2c(-c3ccc(C)c(C)c3)c(=O)c2=O)CC1 | -202 | n | n
CCc1ccc2[nH]c(C(=O)Nc3ccc(Br)c(C)n3)cc2c1 | -483.9 | n | n
O=C(Cc1cc(=O)[nH][nH]1)N/N=C/c1cccc2ccccc12 | n | x | x
CC(C)C(NS(=O)(=O)c1ccc2c(c1)oc(=O)n2C)C(=O)N1CCN(C2CCCCC2)CC1 (configuration not stated) | -53.8 | n | n
CCOC(=O)c1cnc2ccc(C)cc2c1Nc1ccc(N2CCOCC2)cc1 | n | x | x
N#Cc1c(NCCO)nc(NCc2ccccc2)c2c1CCN(Cc1ccccc1)C2 | n | x | x
COc1ccc(-c2nn(-c3ccccc3)cc2/C=C(/C#N)C(N)=O)cc1[N+](=O)[O-] | -57 | n | n
Cc1ccc(S(=O)(=O)/N=C2\C(=O)c3ccccc3C([O-])=C2n2cc[n+](CCC(C)C)c2)cc1 | n | x | x
C/C(CCN1CCc2nc(-c3ccccc3)c(-c3ccccc3)cc2C1)=N\OC[C@@H](C)[C@H](OCc1ccccc1)C(C)C | n | x | x
CC(=O)c1ccc(NC(=O)c2ccc3nc(-c4ccco4)c(-c4ccco4)nc3c2)cc1 | n | x | x
CCCN1CCN(C(=O)C2CCN(S(=O)(=O)c3c(C)noc3/C=C/c3ccc(C)cc3)CC2)CC1 | n | x | x
COc1ccc2c(-c3ccc(OCCN4CCCCC4)cc3)c(-c3ccccc3OC)sc2c1 | n | x | x
SMILES | Apaf1 activ | Rh110 act interf | Apaf-1 act conf | others
O=c1[nH]c(N2CCOCC2)cc2ccccc12 | n | x | x
CCc1ccc2nc(NC(=O)CSCc3c(C)noc3C)sc2c1 | n | x | x
CCC(C)c1ccc(NC(=O)C2CCN(c3ncccn3)CC2)cc1 (configuration not stated) | -121.7 | n | n
CC1=NN(c2ccc(C(=O)O)cc2)C(=O)/C1=C\c1ccc(OC(=O)c2cccs2)cc1 | n | x | x
CNC(=S)N/N=C(\C)c1ccc(C)c(C)c1 | -246 | n | n
COc1ccc(/C=N/Nc2cc(N(C)C)nc(N(C)C)n2)cc1 | n | x | x
COc1ccc(-c2sc3cc4c(cc3c2-c2ccc(OCCN3CCCCC3)cc2)OCO4)cc1 | n | x | x
CN(C)c1cc(Cl)c2nonc2c1N | n | x | x
CCN1CCN(Cc2ccc(NC(=O)c3cc(NC(=O)C(=O)c4c[nH]c5ccccc45)cc(OC)c3)cc2C(F)(F)F)CC1 | n | x | x
N#CCCn1cc(C(CC(=O)c2ccc(Br)cc2)C(=O)O)c2ccccc21 (configuration not stated) | -67 | n | -48 | Fluor interf act=n
Cc1ccccc1C(=O)N1CCC(n2nccc2NC(=O)CCOc2ccccc2)CC1 | -186.8 | n | n
Cc1ccc(-n2ccnc2SCC(=O)O)c(C)c1 | -478.4 | n | n
COc1ccccc1-c1c(C#N)c(N)nc2c1CCc1ccccc1-2 | n | x | x
COc1ccc2nc3cc(Cl)ccc3c(Nc3cc(CN4CCCC4)c(O)c(CN4CCCC4)c3)c2n1 | n | x | x
Cc1ccc(C(=O)Nc2ccccn2)cc1S(=O)(=O)N1CCOCC1 | n | x | x
O=C(NC1=C(NC2CCS(=O)(=O)C2)C(=O)c2ccccc2C1=O)c1ccccc1 (configuration not stated) | n | x | x

Screening results as filed in PubChem.
